Results taken from article PMC7534582 (Cancer cell, 2019).

Legend:
Type in all cases: cell-based, human
[1] = tested on: DLBCL cells with SIRT3 shRNA; assay: Rescue of autophagy; conditions: DMKG 4 mM for 3-4 hr
Summary of the method: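 DLBCL cells carrying SIRT3 or control shRNA were incubated with test compound (4 mM) for 3-4 hr, then collected for Western blot with LC3 and SIRT3 antibodies. Detection used a peroxidase-conjugated secondary antibody and enhanced chemiluminescence. LC3II/LC3I ratios were obtained by densitometry and normalized to control cells.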

[2] = tested on: SIRT3 depleted HBL1 cells; assay: Rescue of proliferation arrest caused by SIRT3 depletion; conditions: HBL1, Figure S5D
[3] = tested on: SIRT3 depleted Karpas 422 cells; assay: Rescue of proliferation arrest caused by SIRT3 depletion; conditions: Karpas 422, 4-day exposure
Summary of the method: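 Karpas 422 cells were infected with YFP-carrying lentivirus bearing SIRT3 or control shRNA and exposed for 4 days to test compounds, alone or combined. Viable YFP+ (transduced) and YFP− (non-transduced) populations were quantified by flow cytometry. Abundance was normalized to the first time point.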

[4] = tested on: SIRT3 depleted OCI-LY1 cells; assay: Rescue of proliferation arrest caused by SIRT3 depletion; conditions: OCI-LY1, Figure S5C

Compound | Rescue of LC3II/LC3I ratios (autophagy) after SIRT3 depletion [1] | Rescue of proliferation arrest caused by SIRT3 depletion [2] | Rescue of proliferation arrest caused by SIRT3 depletion [3] | Rescue of proliferation arrest caused by SIRT3 depletion [4]
COC(=O)CCC(=O)C(=O)OC [DMKG, dimethyl-αKG] | rescued LC3II/LC3I ratios | required both DMKG and MP | DMKG alone rescued | DMKG alone rescued
COC(=O)C(C)=O [MP, methyl-pyruvate] |  | required both DMKG and MP |  | 
